Assays:
[1] = system: Intestine; assay: Drug uptake in mouse intestine at 50 mg/kg, po in 20% HP-beta-CD measured at 8 hrs post dose; format: ADME, organism-based; parameters: dose 50 mg/kg, route oral; conditions: in vivo
Procedure, shortened: (§1)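 Female Swiss Webster mice, 8 weeks old, given a single 50 mg/kg oral gavage dose in 20% HPβCD or 20% Kolliphor. Tissues taken from three mice at 2 and 8 h post dose. Homogenized by probe sonication in PBS (1:4 w/v), protein precipitated with acetonitrile, and compound measured by LC-MS/MS in μM.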

[2] = system: Liver; assay: Drug uptake in mouse liver at 50 mg/kg, po in 20% Kolliphor measured at 8 hrs post dose; format: ADME, organism-based; parameters: dose 50 mg/kg, route oral; conditions: in vivo; procedure, shortened: as §1
[3] = system: Lung; assay: Drug uptake in mouse lung at 50 mg/kg, po in 20% Kolliphor measured at 8 hrs post dose; format: ADME, organism-based; parameters: dose 50 mg/kg, route oral; conditions: in vivo; procedure, shortened: as §1
[4] = system: Heart; assay: Drug uptake in mouse heart at 50 mg/kg, po in 20% Kolliphor measured at 8 hrs post dose; format: ADME, organism-based; parameters: dose 50 mg/kg, route oral; conditions: in vivo; procedure, shortened: as §1
[5] = Drug uptake in mouse fat at 50 mg/kg, po in 20% Kolliphor measured at 8 hrs post dose; format: ADME, organism-based, Adipose tissue; parameters: dose 50 mg/kg, route oral; conditions: in vivo; procedure, shortened: as §1
[6] = Drug uptake in mouse skeletal muscle at 50 mg/kg, po in 20% Kolliphor measured at 8 hrs post dose; format: ADME, organism-based, Muscle tissue; parameters: dose 50 mg/kg, route oral; conditions: in vivo; procedure, shortened: as §1
[7] = system: Liver; assay: Drug uptake in mouse liver at 50 mg/kg, po in 20% HP-beta-CD measured at 8 hrs post dose; format: ADME, organism-based; parameters: dose 50 mg/kg, route oral; conditions: in vivo; procedure, shortened: as §1
[8] = system: Lung; assay: Drug uptake in mouse lung at 50 mg/kg, po in 20% HP-beta-CD measured at 8 hrs post dose; format: ADME, organism-based; parameters: dose 50 mg/kg, route oral; conditions: in vivo; procedure, shortened: as §1
[9] = system: Heart; assay: Drug uptake in mouse heart at 50 mg/kg, po in 20% HP-beta-CD measured at 8 hrs post dose; format: ADME, organism-based; parameters: dose 50 mg/kg, route oral; conditions: in vivo; procedure, shortened: as §1
[10] = Drug uptake in mouse fat at 50 mg/kg, po in 20% HP-beta-CD measured at 8 hrs post dose; format: ADME, organism-based, Adipose tissue; parameters: dose 50 mg/kg, route oral; conditions: in vivo; procedure, shortened: as §1
[11] = Drug uptake in mouse skeletal muscle at 50 mg/kg, po in 20% HP-beta-CD measured at 8 hrs post dose; format: ADME, organism-based, Muscle tissue; parameters: dose 50 mg/kg, route oral; conditions: in vivo; procedure, shortened: as §1
[12] = target: Sterol 14-alpha demethylase (Trypanosoma cruzi (strain CL Brener), UniProt Q7Z1V1); assay: Binding affinity to Trypanosoma cruzi CYP51 by UV-vis titration method; conditions: read-out: Kd(app)
[13] = system: Trypanosoma cruzi; assay: Antitrypanosomal activity against Trypanosoma cruzi Y luc infected in mouse assessed as inhibition of parasitemia at 25 mg/kg, po bid in 20% Kolliphor administered for 4 consecutive days starting on day 3 of infection measured on day 7 post infection relative to vehicle-treated control; format: functional
Procedure, shortened: (§2)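 Female Swiss Webster mice, 8 weeks old, infected ip with 10^5 T. cruzi Y luc trypomastigotes. Only mice with detectable luminescence on day 3 were treated. Compound given by oral gavage bid for four days, as a suspension in 20% HPβCD or a solution in 20% Kolliphor, five mice per group. Vehicle group and benznidazole 50 mg/kg served as controls. On day 7, mice were injected ip with 150 mg/kg d-luciferin and imaged after 5 min under isoflurane. Percent inhibition calculated against untreated mice; two-tailed paired t test.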

[14] = system: Trypanosoma cruzi; assay: Antitrypanosomal activity against Trypanosoma cruzi Y luc infected in mouse assessed as inhibition of parasitemia at 50 mg/kg, po bid in 20% Kolliphor administered for 4 consecutive days starting on day 3 of infection measured on day 7 post infection relative to vehicle-treated control; format: functional; procedure, shortened: as §2
[15] = system: Liver microsome; assay: Half life in human liver microsomes; format: ADME
[16] = system: Liver microsome; assay: Half life in rat liver microsomes; format: ADME
[17] = system: Liver; assay: Half life in mouse liver microsomes; format: ADME
[18] = target: T1, Cytochrome P450 1A2 (Homo sapiens, UniProt P05177); assay: Inhibition of CYP1A2 in human liver microsomes at 1 uM; format: ADME
T1 sequence (P05177 whole entry): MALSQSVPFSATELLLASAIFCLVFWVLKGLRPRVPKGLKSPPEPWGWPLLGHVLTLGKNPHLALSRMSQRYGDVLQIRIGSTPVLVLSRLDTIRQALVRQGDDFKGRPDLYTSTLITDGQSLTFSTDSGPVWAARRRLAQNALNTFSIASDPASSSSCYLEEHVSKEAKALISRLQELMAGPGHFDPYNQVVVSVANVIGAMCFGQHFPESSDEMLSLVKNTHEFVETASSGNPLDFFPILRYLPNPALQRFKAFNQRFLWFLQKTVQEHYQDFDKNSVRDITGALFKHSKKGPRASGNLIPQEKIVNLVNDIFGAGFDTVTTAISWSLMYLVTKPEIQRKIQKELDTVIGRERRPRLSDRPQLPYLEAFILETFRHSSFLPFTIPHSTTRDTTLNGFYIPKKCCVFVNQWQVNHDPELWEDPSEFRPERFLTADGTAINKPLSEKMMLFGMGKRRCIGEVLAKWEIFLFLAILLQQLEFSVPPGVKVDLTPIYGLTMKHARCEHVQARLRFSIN

[19] = target: Cytochrome P450 2C9 (Homo sapiens, UniProt P11712); assay: Inhibition of CYP2C9 in human liver microsomes at 1 uM; format: ADME
[20] = target: Cytochrome P450 2D6 (Homo sapiens, UniProt P10635); assay: Inhibition of CYP2D6 in human liver microsomes at 1 uM; format: ADME
[21] = target: Cytochrome P450 3A4 (Homo sapiens, UniProt P08684); assay: Inhibition of CYP3A4 in human liver microsomes at 1 uM; format: ADME
[22] = system: Trypanosoma cruzi; assay: Antitrypanosomal activity against Trypanosoma cruzi amastigotes infected in mouse C2C12 cells after 72 hrs by DAPI staining method; format: functional, organism-based; conditions: C2C12, 72 h
[23] = system: C2C12; assay: Cytotoxicity against mouse C2C12 cells up to 10 uM; format: cell-based
Procedure, shortened: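 Mouse C2C12 myoblasts infected with T. cruzi CA-I/72, then exposed at 24 h postinfection to compound at 10 μM down to 5 pM in 5-fold steps for 72 h at 37 °C. Cells fixed in paraformaldehyde, stained with DAPI and scored by automated imaging. Triplicate wells; uninfected and infected untreated wells as controls.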

[24] = Half life in mouse at 50 mg/kg, po in 20% Kolliphor; format: ADME, organism-based; parameters: dose 50 mg/kg, route oral; conditions: in vivo
Procedure, shortened: (§3)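 Female Swiss Webster mice, 8 weeks old, given one oral gavage dose of 50 mg/kg as a 10 mg/mL preparation in the named vehicle (20% HPβCD suspension or 20% Kolliphor). Plasma sampled at about 0.25, 0.5, 1, 2, 4, 6, 8, 12 and 24 h, n = 3 per time point. Protein precipitated with 5 volumes acetonitrile, filtered, then LC-MS/MS. Values are averages of three mice.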

[25] = Half life in mouse at 50 mg/kg, po in 20% HP-beta-CD; format: ADME, organism-based; parameters: dose 50 mg/kg, route oral; conditions: in vivo; procedure, shortened: as §3
[26] = Tmax in mouse at 50 mg/kg, po in 20% Kolliphor; format: ADME, organism-based; parameters: dose 50 mg/kg, route oral; conditions: in vivo; procedure, shortened: as §3
[27] = Tmax in mouse at 50 mg/kg, po in 20% HP-beta-CD; format: ADME, organism-based; parameters: dose 50 mg/kg, route oral; conditions: in vivo; procedure, shortened: as §3
[28] = Cmax in mouse at 50 mg/kg, po in 20% Kolliphor; format: ADME, organism-based; parameters: dose 50 mg/kg, route oral; conditions: in vivo; procedure, shortened: as §3
[29] = Cmax in mouse at 50 mg/kg, po in 20% HP-beta-CD; format: ADME, organism-based; parameters: dose 50 mg/kg, route oral; conditions: in vivo; procedure, shortened: as §3
[30] = AUClast in mouse at 50 mg/kg, po in 20% Kolliphor; format: ADME, organism-based; parameters: time 0 - last, dose 50 mg/kg, route oral; conditions: plasma; procedure, shortened: as §3
[31] = AUClast in mouse at 50 mg/kg, po in 20% HP-beta-CD; format: ADME, organism-based, Plasma; parameters: time 0 - last, dose 50 mg/kg, route oral; conditions: plasma; procedure, shortened: as §3
[32] = Clearance in mouse at 50 mg/kg, po in 20% Kolliphor; format: ADME, organism-based; parameters: dose 50 mg/kg, route oral; conditions: in vivo; procedure, shortened: as §3
[33] = Clearance in mouse at 50 mg/kg, po in 20% HP-beta-CD; format: ADME, organism-based; parameters: dose 50 mg/kg, route oral; conditions: in vivo; procedure, shortened: as §3
[34] = system: Intestine; assay: Drug uptake in mouse intestine at 50 mg/kg, po in 20% Kolliphor measured at 8 hrs post dose; format: ADME, organism-based; parameters: dose 50 mg/kg, route oral; conditions: in vivo; procedure, shortened: as §1
[35] = system: Trypanosoma cruzi; assay: Antitrypanosomal activity against Trypanosoma cruzi Y luc infected in mouse assessed as inhibition of parasitemia at 40 mg/kg, ip bid in 60% DMSO administered for 4 consecutive days starting on day 3 of infection measured on day 7 post infection relative to vehicle-treated control

Cytochrome P450 2C9, sequence (P11712 whole entry): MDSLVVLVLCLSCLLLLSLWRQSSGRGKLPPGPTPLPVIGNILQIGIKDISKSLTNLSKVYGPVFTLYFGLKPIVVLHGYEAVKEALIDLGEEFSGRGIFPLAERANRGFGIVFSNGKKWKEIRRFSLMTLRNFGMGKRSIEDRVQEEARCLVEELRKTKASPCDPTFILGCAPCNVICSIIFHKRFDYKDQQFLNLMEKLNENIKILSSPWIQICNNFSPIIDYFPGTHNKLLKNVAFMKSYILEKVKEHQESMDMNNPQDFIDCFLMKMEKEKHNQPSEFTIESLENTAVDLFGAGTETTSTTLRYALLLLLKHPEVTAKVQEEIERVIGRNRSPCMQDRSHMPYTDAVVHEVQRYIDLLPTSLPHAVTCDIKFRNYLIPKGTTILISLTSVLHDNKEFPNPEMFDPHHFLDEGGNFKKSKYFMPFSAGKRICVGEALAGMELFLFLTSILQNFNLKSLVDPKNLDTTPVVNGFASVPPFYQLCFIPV
Cytochrome P450 3A4, sequence (P08684 whole entry): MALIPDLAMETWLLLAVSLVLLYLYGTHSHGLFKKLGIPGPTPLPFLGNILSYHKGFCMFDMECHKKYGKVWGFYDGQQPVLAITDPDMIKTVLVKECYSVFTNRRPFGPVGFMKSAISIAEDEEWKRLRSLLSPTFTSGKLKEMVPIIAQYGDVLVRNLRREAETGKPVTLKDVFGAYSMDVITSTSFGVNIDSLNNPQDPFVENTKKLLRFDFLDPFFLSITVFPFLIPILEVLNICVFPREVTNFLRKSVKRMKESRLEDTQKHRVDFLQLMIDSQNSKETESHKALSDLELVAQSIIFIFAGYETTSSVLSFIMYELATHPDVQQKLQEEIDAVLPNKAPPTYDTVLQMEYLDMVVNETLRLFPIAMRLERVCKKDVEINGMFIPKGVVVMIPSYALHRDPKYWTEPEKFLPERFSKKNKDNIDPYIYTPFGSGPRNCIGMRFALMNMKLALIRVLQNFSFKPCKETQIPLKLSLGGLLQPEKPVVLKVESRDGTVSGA
Sterol 14-alpha demethylase, sequence (Q7Z1V1 whole entry): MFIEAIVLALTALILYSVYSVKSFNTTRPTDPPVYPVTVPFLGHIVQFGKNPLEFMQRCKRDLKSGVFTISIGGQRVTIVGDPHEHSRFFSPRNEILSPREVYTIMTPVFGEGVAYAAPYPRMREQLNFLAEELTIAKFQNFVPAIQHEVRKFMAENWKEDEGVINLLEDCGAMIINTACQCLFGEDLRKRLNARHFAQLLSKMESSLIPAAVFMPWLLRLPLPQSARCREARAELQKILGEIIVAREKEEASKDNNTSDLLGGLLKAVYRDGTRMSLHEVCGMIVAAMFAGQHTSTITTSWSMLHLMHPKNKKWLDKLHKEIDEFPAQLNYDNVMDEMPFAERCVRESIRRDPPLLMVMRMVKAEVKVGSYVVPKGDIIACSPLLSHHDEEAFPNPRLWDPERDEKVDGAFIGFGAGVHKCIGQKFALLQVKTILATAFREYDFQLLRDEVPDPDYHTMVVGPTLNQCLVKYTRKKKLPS
Cytochrome P450 2D6, sequence (P10635 whole entry): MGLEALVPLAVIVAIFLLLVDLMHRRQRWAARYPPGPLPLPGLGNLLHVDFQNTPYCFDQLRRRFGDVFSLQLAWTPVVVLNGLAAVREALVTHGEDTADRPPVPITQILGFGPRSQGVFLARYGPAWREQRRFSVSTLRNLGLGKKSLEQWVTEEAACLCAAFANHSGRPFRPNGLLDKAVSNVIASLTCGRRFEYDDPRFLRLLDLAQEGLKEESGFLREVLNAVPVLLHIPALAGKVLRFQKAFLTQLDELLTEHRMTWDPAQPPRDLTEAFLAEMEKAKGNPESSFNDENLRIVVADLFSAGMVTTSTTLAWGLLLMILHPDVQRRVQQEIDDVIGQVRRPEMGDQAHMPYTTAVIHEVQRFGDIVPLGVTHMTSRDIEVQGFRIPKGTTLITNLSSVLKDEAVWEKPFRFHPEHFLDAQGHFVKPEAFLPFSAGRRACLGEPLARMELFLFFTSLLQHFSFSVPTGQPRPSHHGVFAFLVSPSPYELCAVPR

Compound	Drug uptake [1]	Drug uptake [2]	Drug uptake [3]	Drug uptake [4]	Drug uptake [5]	Drug uptake [6]	Drug uptake [7]	Drug uptake [8]	Drug uptake [9]	Drug uptake [10]	Drug uptake [11]	Kd [12] [µM]	inhibition in vivo at 25 mg/kg [13] [%]	inhibition in vivo at 50 mg/kg [14] [%]	t1/2 [15] [h]	t1/2 [16] [h]	t1/2 [17] [h]	inhibition (INH) [18] [%]	inhibition (INH) [19] [%]	inhibition (INH) [20] [%]	also measured
O=C(N[C@H](Cc1c[nH]c2ccccc12)C(=O)Nc1ccncc1)c1ccc(-c2ccc(F)c(Cl)c2)cc1F	Active	Active	Active	Active	Active	Active	Active	Active	Active	Active	Active	0.016	56.7	85.2	0.467	0.417	0.9	2	93	29	inhibition (INH) [21]: 29%; EC50 [22]: 0.078 µM; Activity [23]: Non-toxic; half-life [24]: 16.8 h; half-life [25]: 5.17 h; Tmax [26]: 0.75 h; Tmax [27]: 2.67 h; Cmax [28]: 17.8 µM; Cmax [29]: 5.88 µM; AUC(0-t) [30]: 153 µM·h; AUC(0-t) [31]: 30.2 µM·h; CL/F [32]: 0.557 L/h/kg; CL/F [33]: 2.67 L/h/kg; Drug uptake [34]: Active
O=C(N[C@H](Cc1c[nH]c2ccccc12)C(=O)Nc1ccncc1)c1ccc(-c2ccc(F)c(C(F)(F)F)c2)cc1F	Active	Active	Active	Active	Active	Active	Active	Active	Active	Active	Active	≤ 0.01	89.1	97.4	0.483	0.45	0.967	2	96	36	inhibition (INH) [21]: 9%; EC50 [22]: 0.17 µM; Activity [23]: Non-toxic; half-life [24]: 3.1 h; half-life [25]: 2.5 h; Tmax [26]: 4.67 h; Tmax [27]: 4.67 h; Cmax [28]: 7.35 µM; Cmax [29]: 5.1 µM; AUC(0-t) [30]: 84.5 µM·h; AUC(0-t) [31]: 26.6 µM·h; CL/F [32]: 1.05 L/h/kg; CL/F [33]: 3.15 L/h/kg; Drug uptake [34]: Active
O=C(N[C@H](Cc1c[nH]c2ccccc12)C(=O)Nc1ccncc1)c1ccc(-c2cccc(C(F)(F)F)c2)cc1F	Active	Active	Active	Active	Active	Active	Active	Active	Active	Active	Active	0.08	74.7	99.2	0.55	0.517	0.85	-16	92	14	inhibition (INH) [21]: 7%; EC50 [22]: 0.039 µM; Activity [23]: Non-toxic; Drug uptake [34]: Active; inhibition in vivo at 40 mg/kg [35]: 98.5%

Source: ChEMBL document CHEMBL3352430, “4-Aminopyridyl-based CYP51 inhibitors as anti-Trypanosoma cruzi drug leads with improved pharmacokinetic profile and in vivo potency” (J Med Chem, 2014)
